Measurements published in ChEMBL document CHEMBL4373712, “Bioactivatable Pseudotripeptidization of Cyclic Dipeptides To Increase the Affinity toward Oligopeptide Transporter 1 for Enhanced Oral Absorption: An Application to Cyclo(l-Hyp-l-Ser) (JBP485)” (J Med Chem, 2019).
Calls of active or inactive are those of the source. The calls are words filed in the database; no cut-off is given here.

Tests used:
[1] = Terminal half-life in Sprague-Dawley rat at 6 mg/kg, iv by UPLC-MS/MS analysis; assay type: ADME, organism-based; conditions: in vivo, read-out: beta t1/2 (converted)
Method in brief: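 Fasted male SD rats given JBP485 6 mg/kg intravenously. Jugular blood sampled 0.083–10 h, plasma by UPLC-MS/MS; n=6.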

[2] = AUC (0 to t) in Sprague-Dawley rat at 12 mg/kg, po by UPLC-MS/MS analysis; assay type: ADME, organism-based; conditions: in vivo
Method in brief: (§1)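 Male SD rats, 200-250 g, fasted 12 h with water, n=6. Oral dose of 12 mg/kg as JBP485 equivalent; dose-effect arms at 12 and 100 mg/kg. JBP485 given iv at 6 mg/kg as the reference. Jugular blood taken at 0.083-10 h. Plasma JBP485 by UPLC-MS/MS. Absolute F = (AUCpo×Div)/(AUCiv×Dpo)×100%, using AUC0-t.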

[3] = Cmax in Sprague-Dawley rat at 12 mg/kg, po by UPLC-MS/MS analysis; assay type: ADME, organism-based; design: dose 12 mg/kg, route oral; conditions: in vivo; method in brief: as §1
[4] = Oral bioavailability in Sprague-Dawley rat at 12 mg/kg by UPLC-MS/MS analysis; assay type: ADME, organism-based; conditions: in vivo; method in brief: as §1
[5] = Tmax in Beagle dog at 12 mg/kg, po by UPLC-MS/MS analysis; assay type: ADME, organism-based, Canis lupus familiaris; conditions: in vivo
Method in brief: (§2)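 Male beagle dogs, 2 years old, 8–10 kg, dosed orally at 12 mg/kg (prodrug calculated as JBP485) in aqueous solution. Jugular blood taken 0.167–8 h into heparin, centrifuged, plasma JBP485 by UPLC-MS/MS; n=6.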

[6] = system: Rattus norvegicus; test: (§3) Anti-hepatitis activity in ANIT-induced Sprague-Dawley rat model of liver injury assessed as reduction in liver necrosis at 6.25 to 12.5 mg/kg, ip administered 30 mins prior to ANIT challenge and subsequent dosing at 8, 22, 32, and 46 hrs post ANIT challenge and measured 48 hrs post ANIT challenge by H and E staining-based assay; assay type: functional, organism-based
Method in brief: (§4)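 ANIT 50 mg/kg ip liver-injury model in male SD rats, 6 per group. Oral or ip treatment at 30 min before and 8, 22, 32 and 46 h after ANIT. Liver excised at 48 h, fixed in 4% formalin, stained with H&E, and examined microscopically for hepatocellular edema and necrosis.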

[7] = system: Rattus norvegicus; test: as §3, with “serum aspartate aminotransferase level” for “liver necrosis”, “25” for “12.5”, “po” for “ip”, “challenge” for “challenge by H and E staining-based assay”; assay type: functional, organism-based
Method in brief: (§5)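 ANIT (50 mg/kg ip, olive oil) cholestatic liver injury in male SD rats, 6 per group. Oral or ip dosing (UDCA 100 mg/kg po in CMC-Na) at 30 min before and 8, 22, 32 and 46 h after ANIT. Serum collected at 48 h from the abdominal aorta; ALT and AST activities measured with kits.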

[8] = system: Rattus norvegicus; test: Anti-hepatitis activity in ANIT-induced ip dosed Sprague-Dawley rat model of cholestasis assessed as reduction in serum total bilirubin level administered 30 mins prior to ANIT challenge and subsequent dosing at 8, 22, 32, and 46 hrs post ANIT challenge and measured 48 hrs post ANIT challenge; assay type: functional, organism-based
Method in brief: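 Male SD rats, 6 weeks old, fasted 12 h, 6 per group. Cholestasis induced by ANIT 50 mg/kg ip in olive oil. Test agents were given in water; UDCA 100 mg/kg was given orally in CMC-Na. Dosing at 30 min before and 8, 22, 32 and 46 h after ANIT. Serum taken from the abdominal aorta under chloral hydrate anesthesia at 48 h; total bilirubin measured with an assay kit.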

[9] = AUC (0 to t) in Sprague-Dawley rat assessed as JBP485 level at 100 mg/kg, po by LC-MS/MS analysis; assay type: ADME, organism-based; conditions: in vivo; method in brief: as §1
[10] = Cmax in Sprague-Dawley rat assessed as JBP485 level at 12 mg/kg, po by LC-MS/MS analysis; assay type: ADME, organism-based; design: dose 12 mg/kg, route oral; conditions: in vivo; method in brief: as §1
[11] = Ratio of half-life in pH 7.2 phosphate buffer to half-life in Sprague-Dawley rat intestinal homogenates; assay type: ADME, tissue-based; conditions: tissue homogenate
[12] = target: T1, Solute carrier family 15 member 1 (Rattus norvegicus, UniProt P51574); test: Ratio of test compound effect to JBP485 effect for substrate activity at PEPT1 in Sprague-Dawley rat jejunum assessed as effective permeability; assay type: ADME, tissue-based
T1 sequence (P51574 whole entry): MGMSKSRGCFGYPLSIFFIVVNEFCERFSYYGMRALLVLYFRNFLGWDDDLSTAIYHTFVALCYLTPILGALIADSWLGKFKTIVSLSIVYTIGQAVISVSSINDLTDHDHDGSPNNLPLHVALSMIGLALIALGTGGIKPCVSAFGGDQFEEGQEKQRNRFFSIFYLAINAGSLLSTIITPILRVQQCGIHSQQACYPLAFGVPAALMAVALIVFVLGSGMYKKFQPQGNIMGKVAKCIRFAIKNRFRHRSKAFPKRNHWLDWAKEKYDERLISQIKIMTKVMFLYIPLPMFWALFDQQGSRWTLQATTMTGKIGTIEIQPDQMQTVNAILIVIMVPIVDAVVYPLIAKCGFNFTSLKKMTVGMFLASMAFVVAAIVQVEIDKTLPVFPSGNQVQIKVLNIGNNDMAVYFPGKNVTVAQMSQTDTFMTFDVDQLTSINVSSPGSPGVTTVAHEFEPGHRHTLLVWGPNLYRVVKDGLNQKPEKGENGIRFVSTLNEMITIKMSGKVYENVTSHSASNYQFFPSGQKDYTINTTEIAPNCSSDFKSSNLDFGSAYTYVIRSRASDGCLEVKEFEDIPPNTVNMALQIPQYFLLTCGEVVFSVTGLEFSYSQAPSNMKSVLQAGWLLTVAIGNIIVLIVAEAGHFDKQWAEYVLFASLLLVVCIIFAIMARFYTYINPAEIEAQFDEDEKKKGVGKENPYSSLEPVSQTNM
Method in brief: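 In situ single-pass jejunal perfusion in fasted (12 h) male SD rats anaesthetised with urethane 1.5 g/kg i.p. About 10 cm of jejunum was perfused at 0.2 mL/min with pH 6.0 HEPES buffer containing 5 mM compound. Outflow was collected 15–120 min after steady state and assayed by HPLC. Peff was calculated from outlet/inlet concentration and volume ratios and segment radius and length.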

[13] = AUC (0 to t) in Sprague-Dawley rat assessed as JBP485 level at 12 mg/kg equiv of JBP485 administered orally by UPLC-MS/MS analysis; assay type: ADME, organism-based; conditions: in vivo, po; method in brief: as §1
[14] = Tmax in Sprague-Dawley rat assessed as JBP485 level at 12 mg/kg equiv of JBP485 administered orally by UPLC-MS/MS analysis; assay type: ADME, organism-based; conditions: in vivo, po
Method in brief: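 Fasted male SD rats (200–250 g), oral 12 mg/kg (prodrugs calculated as JBP485). Jugular blood 0.083–10 h, centrifuged, plasma JBP485 by UPLC-MS/MS; n=6.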

[15] = Terminal half life in Beagle dog assessed as JBP485 level at 12 mg/kg equiv of JBP485 administered orally by UPLC-MS/MS analysis; assay type: ADME, organism-based, Canis lupus familiaris; conditions: in vivo, po; method in brief: as §2
[16] = system: Rattus norvegicus; test: as §3, with “3.125” for “6.25”, “25” for “12.5”, “po” for “ip”; assay type: functional, organism-based; method in brief: as §4
[17] = system: Rattus norvegicus; test: Anti-hepatitis activity in ANIT-induced Sprague-Dawley rat model of liver injury assessed as reduction in serum aspartate aminotransferase level at 3.125 to 25 mg/kg, po administered 30 mins prior to ANIT challenge and subsequent dosing at 8, 22, 32, and 46 hrs post ANIT challenge and measured 48 hrs post ANIT challenge; assay type: functional, organism-based; method in brief: as §5

half-life [1] | AUCt [2] | Cmax [3] | bioavailability [4] | Tmax [5] | AUCt [9] | Cmax [10] | Ratio [11] | Ratio [12] | AUCt [13] | Tmax [14] | beta t1/2 [15] | Compound | Activity [6] | Activity [7] | Activity [8] | Activity [16] | Activity [17]
1.13 h | 81.4 nM/ml.hr | 27.8 µM | 21% | 1.5 h | 324 µM·h | 27.84 nM/ml | – | – | – | – | – | O=C1N[C@@H](CO)C(=O)N2C[C@H](O)C[C@@H]12 | Active | Active | Dose-dependent effect | – | –
– | – | – | – | – | – | – | 3 to 35 | 6.03 | 194.47 nM/ml.hr | 0.57 h | 1.68 h | CC(C)[C@H](N)C(=O)OC[C@@H]1NC(=O)[C@@H]2C[C@@H](O)CN2C1=O | – | – | – | Active | Active
